Experimental data reported in ChEMBL document CHEMBL1142537, “Spirocyclic benzopyran-based derivatives as new anti-ischemic activators of mitochondrial ATP-sensitive potassium channel” (J Med Chem, 2008).
Calls of active or inactive are those of the source. The rule behind the calls is not given here.

Key:
Rattus norvegicus [1] = experiment: Cardioprotective activity in Langendorff perfused Wistar rat assessed as rate pressure product at 40 mg/kg, ip recorded after 30 mins of global ischemia followed by 120 mins of reperfusion; format: functional; details: route intraperitoneal
Procedure, shortened: (§1)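 Adult male Wistar rats (260-350 g) given the compound ip in DMSO (40 mg/kg; cromakalim 1 mg/kg), then after 2 h anaesthetised with pentobarbital (100 mg/kg ip) and heparinized (100 UI ip). Hearts on Langendorff apparatus with an LV balloon (end-diastolic 5-10 mmHg). 30 min equilibration, 30 min global no-flow ischemia, 120 min reperfusion. RPP at 120 min expressed as % of preischemic RPP.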

Rattus norvegicus [2] = experiment: Antiischemic activity in Langendorff perfused Wistar rat assessed as ratio of ischemic area to total area at 40 mg/kg, ip; format: functional; details: route intraperitoneal
Aorta [3] = experiment: Vasorelaxation activity in Wistar rat thoracic aortic ring assessed as inhibition of KCl-induced contraction; format: functional, tissue-based
Procedure, shortened: (§2)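 Endothelium-denuded rat aortic rings recorded isometrically, equilibrated 60 min. Denudation checked with ACh (10 µM) on KCl (20 mM) tone; rings relaxing ≥10% discarded. Rings contracted with 20 mM KCl, then given 3-fold cumulative concentrations from 10 nM to 100 µM.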

Aorta [4] = experiment: Vasorelaxation activity in Wistar rat thoracic aortic ring assessed as inhibition of KCl-induced contraction at 100 uM relative to KCl; format: functional; procedure, shortened: as §2
Rattus norvegicus [5] = experiment: Cardioprotective activity in Langendorff perfused Wistar rat assessed as rate pressure product at 40 mg/kg, ip recorded after 30 mins of ischemia followed by 120 mins of reperfusion in presence of 5-hydroxydecanoic acid; format: functional, organism-based; set-up: dose 40 mg/kg
Procedure, shortened: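 In this series the mito-KATP blocker 5-hydroxydecanoic acid (10 mg/kg, in water) was given 20 min before the ip compound (40 mg/kg). The Langendorff protocol was then run: 30 min global ischemia, 120 min reperfusion. RPP at 120 min expressed as % of preischemic value.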

Rattus norvegicus [6] = experiment: Hypotensive activity in normotensive Wistar rat assessed as systolic blood pressure at 1 mg/kg, ip after 90 mins; format: functional, organism-based; set-up: dose 1 mg/kg; details: Artery
Procedure, shortened: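 Male 10-week-old normotensive Wistar rats (250 g), heparinized (100 UI ip) and anaesthetised with pentobarbital (60 mg/kg). Tail warmed 20 min under IR lamp, basal systolic pressure taken by tail-cuff. Cromakalim given ip at 1 mg/kg, groups of five. Systolic pressure recorded every 30 min for 90 min, as % of basal.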

Rattus norvegicus [7] = experiment: Cardioprotective activity in Langendorff perfused Wistar rat assessed as rate pressure product at 1 mg/kg, ip recorded after 30 mins of global ischemia followed by 120 mins of reperfusion; format: functional; details: route intraperitoneal; procedure, shortened: as §1

IC50 (Aorta [3]) | SMILES | Activity (Rattus norvegicus [1]) | Ratio (Rattus norvegicus [2]) | Emax at 100 µM (Aorta [4]) | Activity (Rattus norvegicus [5]) | Activity (Rattus norvegicus [6]) | Activity (Rattus norvegicus [7])
3.02 µM | COc1ccc(CN2CC3(CC(C)(C)Oc4ccc(Br)cc43)OCC2=O)cc1 (racemic) | 76% | 16% | 91.8% | – | – | –
– | COc1cccc(CN2CCOC3(C2)CC(C)(C)Oc2ccc(Br)cc23)c1 (racemic) | 42% | 29% | – | – | – | –
– | CC1(C)CC2(CN(Cc3ccc(Br)cc3)CCO2)c2cc(Br)ccc2O1 (racemic) | 53% | 16% | – | – | – | –
6.76 µM | CC1(C)CC2(CN(Cc3ccccc3)CCO2)c2ccccc2O1 (racemic) | 77% | 18% | 85.9% | inactive | – | –
– | COc1cccc(CN2CC3(CC(C)(C)Oc4ccc(Br)cc43)OCC2=O)c1 (racemic) | 27% | 29% | – | – | – | –
– | CC1(C)CC2(CN(Cc3ccc(N)cc3)C(=O)CO2)c2ccccc2O1 (racemic) | 53% | 19% | 12.5% | – | – | –
– | Cc1ccc(CN2CCOC3(C2)CC(C)(C)Oc2ccccc23)cc1 (racemic) | 35% | 47% | – | – | – | –
– | COc1ccc(CN2CC3(CC(C)(C)Oc4ccccc43)OCC2=O)cc1 (racemic) | 27% | 29% | – | – | – | –
– | COc1ccccc1CN1CCOC2(C1)CC(C)(C)Oc1ccccc12 (racemic) | 65% | 34% | – | – | – | –
– | COc1cccc(CN2CC3(CC(C)(C)Oc4ccccc43)OCC2=O)c1 (racemic) | 29% | 41% | – | – | – | –
– | Cc1ccc(CN2CC3(CC(C)(C)Oc4ccc(Br)cc43)OCC2=O)cc1 (racemic) | 38% | 22% | – | – | – | –
– | COc1ccccc1CN1CC2(CC(C)(C)Oc3ccc(Br)cc32)OCC1=O (racemic) | 42% | 28% | – | – | – | –
– | CC(=O)Nc1ccc(CN2CC3(CC(C)(C)Oc4ccc(Br)cc43)OCC2=O)cc1 (racemic) | – | – | 69.7% | – | – | –
14.5 µM | CC1(C)CC2(CN(Cc3ccccc3)C(=O)CO2)c2cc(Br)ccc2O1 (racemic) | 37% | 43% | 65.8% | – | – | –
– | CC(=O)Nc1ccc(CN2CCOC3(C2)CC(C)(C)Oc2ccccc23)cc1 (racemic) | – | – | 76.6% | – | – | –
– | CC(=O)Nc1ccc(CN2CCOC3(C2)CC(C)(C)Oc2ccc(Br)cc23)cc1 (racemic) | – | – | 99.8% | – | – | –
– | CC1(C)CC2(CN(Cc3ccc(N)cc3)CCO2)c2cc(Br)ccc2O1 (racemic) | 30% | 39% | – | – | – | –
– | Cc1ccc(CN2CC3(CC(C)(C)Oc4ccccc43)OCC2=O)cc1 (racemic) | 44% | 23% | – | – | – | –
– | CC1(C)CC2(CN(Cc3ccc(NS(C)(=O)=O)cc3)C(=O)CO2)c2cc(Br)ccc2O1 (racemic) | – | – | 86.8% | inactive | – | –
– | CC1(C)CC2(CN(Cc3ccc(Br)cc3)C(=O)CO2)c2cc(Br)ccc2O1 (racemic) | 23% | 47% | – | – | – | –
28.2 µM | CC1(C)CC2(CN(Cc3ccc(N)cc3)CCO2)c2ccccc2O1 (racemic) | 58% | 25% | 52.3% | – | – | –

IC50 (Aorta [3]) | SMILES | Activity (Rattus norvegicus [1]) | Ratio (Rattus norvegicus [2]) | Emax at 100 µM (Aorta [4]) | Activity (Rattus norvegicus [5]) | Activity (Rattus norvegicus [6]) | Activity (Rattus norvegicus [7])
– | CC1(C)CC2(CN(Cc3ccc(Br)cc3)CCO2)c2ccccc2O1 (racemic) | 43% | 35% | – | – | – | –
4.9 µM | CC1(C)CC2(CN(Cc3ccc(Br)cc3)C(=O)CO2)c2ccccc2O1 (racemic) | 80% | 23% | 89.2% | – | – | –
7.08 µM | CC1(C)CC2(CN(Cc3ccc(C(F)(F)F)cc3)C(=O)CO2)c2ccccc2O1 (racemic) | 2% | 53% | 101% | – | – | –
17.8 µM | CC1(C)CC2(CN(Cc3ccc(C(F)(F)F)cc3)CCO2)c2cc(Br)ccc2O1 (racemic) | 84% | 5% | 57.8% | – | – | –
– | COc1ccccc1CN1CC2(CC(C)(C)Oc3ccccc32)OCC1=O (racemic) | 36% | 25% | – | – | – | –
28.2 µM | CC1(C)CC2(CN(Cc3ccccc3)C(=O)CO2)c2ccccc2O1 (racemic) | 35% | 33% | 55.3% | – | – | –
2.95 µM | CC1(C)CC2(CN(Cc3ccc(NS(C)(=O)=O)cc3)C(=O)CO2)c2ccccc2O1 (racemic) | 70% | 23% | 98% | – | – | –
– | COc1ccc(CN2CCOC3(C2)CC(C)(C)Oc2ccccc23)cc1 (racemic) | 61% | 26% | – | – | – | –
– | CC1(C)CC2(CN(Cc3ccc(N)cc3)C(=O)CO2)c2cc(Br)ccc2O1 (racemic) | 52% | 22% | – | – | – | –
22.9 µM | CC1(C)CC2(CN(Cc3ccc(C(F)(F)F)cc3)CCO2)c2ccccc2O1 (racemic) | 34% | 31% | 59.9% | – | – | –
– | CC1(C)Oc2ccc(C#N)cc2C(N2CCCC2=O)C1O (stereo not drawn) [CROMAKALIM] | – | – | – | inactive | Active | 94%
– | CC(=O)Nc1ccc(CN2CC3(CC(C)(C)Oc4ccccc43)OCC2=O)cc1 (racemic) | – | – | 56.5% | inactive | – | –
– | COc1ccccc1CN1CCOC2(C1)CC(C)(C)Oc1ccc(Br)cc12 (racemic) | 59% | 30% | – | – | – | –
– | Cc1ccc(CN2CCOC3(C2)CC(C)(C)Oc2ccc(Br)cc23)cc1 (racemic) | 57% | 29% | – | – | – | –
– | CC1(C)CC2(CN(Cc3ccccc3)CCO2)c2cc(Br)ccc2O1 (racemic) | 42% | 31% | – | – | – | –
– | CC1(C)CC2(CN(Cc3ccc(C(F)(F)F)cc3)C(=O)CO2)c2cc(Br)ccc2O1 (racemic) | 47% | 42% | – | – | – | –
– | CC1(C)CC2(CN(Cc3ccc(NS(C)(=O)=O)cc3)CCO2)c2cc(Br)ccc2O1 (racemic) | – | – | 98.1% | inactive | – | –
– | COc1cccc(CN2CCOC3(C2)CC(C)(C)Oc2ccccc23)c1 (racemic) | 38% | 17% | – | – | – | –
– | CC1=Nc2ccc(Cl)cc2S(=O)(=O)N1 [DIAZOXIDE] | – | 28% | – | inactive | – | –
34.7 µM | COc1ccc(CN2CCOC3(C2)CC(C)(C)Oc2ccc(Br)cc23)cc1 (racemic) | 60% | 10% | 61.6% | – | – | –
15.5 µM | CC1(C)CC2(CN(Cc3ccc(NS(C)(=O)=O)cc3)CCO2)c2ccccc2O1 (racemic) | 23% | 35% | 80.6% | – | – | –
